In the library only some 1.4% were active in any assay of this set; here they are far more common.
PERK inhibitor: human PERK inhibition, primary cell-based screen; Q9NZJ5; CHO PERK-DD fusion, SEAP luminescence translation reporter; inhibition, % at 5.6 µM; actives 0.17% (n = 220,000);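 active = inhibition above the mean inhibition of all tested compounds plus 3 SD, set separately per screening campaign, cut at about 2.9% in these data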;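 note: PERK kinase domain activated by AP20187 dimerizer at 100 nM; 0% = DMSO with dimerizer and 100% = rapamycin at 8.4 µM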
Target sequence (Q9NZJ5 whole entry, looked up, the tested form may be a part): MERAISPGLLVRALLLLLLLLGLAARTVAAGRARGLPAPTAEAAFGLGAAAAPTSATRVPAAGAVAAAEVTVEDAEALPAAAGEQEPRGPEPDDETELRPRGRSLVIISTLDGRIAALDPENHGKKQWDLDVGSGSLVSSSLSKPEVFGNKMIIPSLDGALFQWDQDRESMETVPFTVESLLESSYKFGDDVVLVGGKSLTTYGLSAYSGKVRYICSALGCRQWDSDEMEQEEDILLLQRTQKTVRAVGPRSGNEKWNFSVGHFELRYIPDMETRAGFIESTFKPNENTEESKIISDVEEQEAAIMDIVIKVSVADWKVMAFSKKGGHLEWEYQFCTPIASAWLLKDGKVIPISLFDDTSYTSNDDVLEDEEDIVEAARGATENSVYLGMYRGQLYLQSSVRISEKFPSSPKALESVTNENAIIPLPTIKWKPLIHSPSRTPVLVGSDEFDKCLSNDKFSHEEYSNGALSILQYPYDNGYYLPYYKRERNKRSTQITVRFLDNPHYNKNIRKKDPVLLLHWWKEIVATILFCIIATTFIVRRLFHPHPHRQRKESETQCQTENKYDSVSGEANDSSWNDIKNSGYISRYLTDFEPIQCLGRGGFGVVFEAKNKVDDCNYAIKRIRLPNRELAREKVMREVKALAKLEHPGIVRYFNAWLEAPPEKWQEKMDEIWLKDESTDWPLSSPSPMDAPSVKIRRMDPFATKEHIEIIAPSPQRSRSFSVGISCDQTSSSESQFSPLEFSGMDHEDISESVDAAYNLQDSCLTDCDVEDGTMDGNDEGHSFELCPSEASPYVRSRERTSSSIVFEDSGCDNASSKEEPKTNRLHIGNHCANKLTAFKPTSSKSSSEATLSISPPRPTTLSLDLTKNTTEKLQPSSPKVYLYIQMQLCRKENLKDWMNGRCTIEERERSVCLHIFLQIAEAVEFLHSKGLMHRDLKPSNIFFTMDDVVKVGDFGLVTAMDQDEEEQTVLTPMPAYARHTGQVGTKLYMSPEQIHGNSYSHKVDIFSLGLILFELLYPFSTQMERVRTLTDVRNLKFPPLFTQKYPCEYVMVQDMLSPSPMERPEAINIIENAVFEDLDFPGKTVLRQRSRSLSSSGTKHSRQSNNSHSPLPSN
STAT3 act: STAT3 signaling activation. activation (% of control), % at 5.6 µM. U3A cells, IL-6 STAT3-luciferase reporter, luminescence; 100% = signal with IL-6 EC80 alone. actives 0.91% (n = 190,000);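 active = activation above the screen-wide mean of compound activation plus 3 SD, cut at about 130% in these data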;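 note: 0% = background luminescence of wells with medium and substrate only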
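system = STAT3-luciferase reporter U3A cells | reagent = IL-6 stimulus at 33 ng/mL final | timing = 1 h compound pre-exposure, 6 h IL-6 stimulation, 37 °C | measured by = luminescence | evaluation = % activation versus median of IL-6-stimulated wells | control set = IL-6-only wells as 100% reference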
Platelet DG rel: modulates dense granule release in human platelets. actives 0.22% (n = 300,000). AID 1663. inhibition, %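 (compounds screened at 7.5 µM in platelet-rich plasma)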. human platelet-rich plasma, SFLLRN dense granule ATP release, luminescence;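 active = mean replicate score, as percent of positive control, at or above 50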
STAT3 inh-1: reduces IL-6 driven STAT3 reporter signal. U3A cells, IL-6 STAT3-luciferase reporter, luminescence; host cell line lacks STAT1. inhibition, % at 5.5 µM. actives 0.89% (n = 190,000). AID 862;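 active = inhibition above the mean inhibition across all screened compounds plus 3 SD, cut at about 44% in these data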;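 note: 0% = DMSO only wells and 100% = 100 µM nifuroxazide control wells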
STAT1 inh: inhibitors of IFN-gamma induced STAT1 signaling | NIH 3T3 STAT1-luciferase reporter, luminescence | inhibition, % at 5.5 µM | actives 0.35% (n = 200,000) | AID 920;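 active = inhibition above a set limit, the mean inhibition across all tested compounds plus 3 SD, cut at about 34% in these data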;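 note: 0% = IFN-gamma with DMSO and 100% = IFN-gamma with 300 µM nifuroxazide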
STAT3 inh-2: STAT3 inhibition, confirmation assay | inhibition, % at 5.7 µM | U3A cells, IL-6 STAT3 luciferase reporter, luminescence; cell line lacks STAT1 | shares compounds with STAT3 inh-1 | actives 45% (n = 1,200);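 active = inhibition above the hit cutoff computed for the primary STAT3 screen, cut at about 44% in these data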;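 note: 0% = IL-6 plus DMSO and 100% = IL-6 plus nifuroxazide control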
NFkB inh 2: NF-kappaB inhibition in STAT3 inhibitor counter-screen; shares compounds with STAT3 inh-1; HEK293T NF-kB luciferase reporter, TNF-alpha induced; inhibition, % at 5.7 µM; actives 36% (n = 1,200);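 active = inhibition above the mean of solvent-only control wells plus 3 SD, cutoff set per campaign, cut at about 13% in these data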;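 note: 0% = TNF-alpha with DMSO and 100% = TNF-alpha with MG high control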
STAT1 inh 2: counter-screen for STAT3 inhibitors: STAT1 inhibition | shares compounds with STAT3 inh-1 | NIH 3T3 STAT1-luciferase reporter, IFN-gamma induced, luminescence | inhibition, % at 5.7 µM | actives 27% (n = 1,200);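 active = inhibition above the mean plus 3 SD of solvent-only control wells, limit set per screening run, cut at about 16% in these data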;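 note: 0% = DMSO with IFN-gamma and 100% = nifuroxazide control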
Numbers without * were called inactive; x = no result shown; ! = not confirmed by another sample.

SMILES	PERK inhibitor	STAT3 act	Platelet DG rel	STAT3 inh-1	STAT1 inh	STAT3 inh-2	NFkB inh 2	STAT1 inh 2
Cc1cc(CSc2ccccc2)ccc1NC(=O)c1ccc(CN2CCOCC2)cc1	0	40	-3	73*	9	79*	30*	17*
COCCCN=C1NN=C(c2cc(C)n(Cc3ccco3)c2C)CS1	-1	98	-5	3	-26	x	x	x
C=C1CCN([C@H](C(=O)OCc2cccc(C)c2)C(C)C)S(=O)(=O)c2ccccc21	x	x	0	x	x	x	x	x
Cc1ccc(S(=O)(=O)NCC(=O)N2CCOCCOCCOCC2)cc1	x	x	-1	x	x	x	x	x
COc1ccc(C(=O)n2c(N)nc3ccccc32)cc1OC	x	x	2	x	x	x	x	x
Cc1ccc(C)c(N2CCN(C(=O)Nc3ccc4c(c3)N(C)C(=O)CS4)CC2)c1	0	65	3	45*	34	37	15*	20*
CCOC(=O)c1c(C)[nH]c(C2=NNC(=Nc3ccc(OCC)cc3)SC2)c1C	-1	51	x	60*	29	10	-9	-8
O=C(Nc1ccc(S(=O)(=O)N2CCOCC2)cc1)c1ccc(CN2CCc3ccccc3C2)cc1	0	36	-16	83*	31	88*	42*	33*
O=C(/C=C/c1ccccc1)N1CCN(c2c(Cl)cccc2[N+](=O)[O-])CC1	0	103	4	-4	-7	x	x	x
COc1ccc(OCC(=O)Nc2cc(-c3nn(C)c(=O)c4ccccc34)ccc2OC)cc1	0	61	4	51*	26	48*	22*	25*
Cc1cc(/C=C2/SC(=S)N(c3cccc(C(F)(F)F)c3)C2=O)c(C)n1-c1cccnc1	1	34	4	78*	28	84*	33*	31*
O=C(O)CSc1cc(NS(=O)(=O)c2ccc(Cl)cc2)c2ccccc2c1O	x	x	11	x	x	x	x	x
Cc1cc2nc(N3C(=O)CNC3=S)sc2cc1C	-1	62	-2	48*	-5	10	-16	-87
O=C(Nc1ccc(N2CCCCC2)cc1)c1ccccc1	0	49	28	66*	5	19	-17	-87
COc1ccc(/C=C\c2nc(=O)c3ccccc3o2)cc1	0	49	12	62*	-1	-9	-7	-3
O=C(COc1ccccc1)Nc1nccs1	-1	81	14	24	-27	x	x	x
Nc1nc2ccccc2n1C(=O)c1ccccc1	1	45	32	67*	28	31	-4	-71
CCC(C)[C@H](NC(=O)c1cc2cc(Cl)ccc2n1C)C(=O)N1CCC[C@H]1C(=O)O (stereo partly drawn)	x	x	1	x	x	x	x	x
Cc1nc(C/C(=N\N)c2ccc(O)cc2O)cs1	1	109	-12	-10	1	x	x	x
C=CCNC(=S)Nc1ccc(C(N)=O)cc1	-1	94	-1	12	-5	x	x	x
Cc1nn(-c2nc3ccccc3s2)c(N)c1-c1ccccc1	0	119	11	-22	-47	x	x	x
O=C(CSc1nnc(-c2ccccc2)o1)Nc1ccccc1F	0	68	5	45*	-20	27	-26	-66
O=C(Nc1ccc(-c2nc3ccccc3[nH]2)cc1)C1CCCO1 (stereo not drawn)	0	46	87*	68*	14	30	-14	-66
Oc1c(C=Nc2ccccc2)sc2ccccc12	1	48	45	66*	-20	-16	-29	-21
COC(=O)c1ccc(NC(=O)CCN2CCN(CCC(=O)Nc3ccc(C(=O)OC)cc3)CC2)cc1	0	61	-3	49*	0	38	8	4
O=C(COC(=O)c1cc[n+]([O-])cc1)Nc1ccc(Cl)cc1[N+](=O)[O-]	0	113	-6	-13	-1	x	x	x
COc1ccc(-c2c[n+]3c(n2-c2ccc(C)cc2)CCCCC3)cc1	1	x	-3	x	x	x	x	x
O=S(=O)(Nc1ccc2cn[nH]c2c1)c1ccc(Cl)cc1	x	x	8	x	x	x	x	x
Cc1ccc2nc(NC(=O)CSCC(=O)OCC(=O)c3ccc(Br)cc3)sc2c1	1	33	5	87*	36*	67*	23*	33*
